Activity calls are given as the source filed them. The rule behind the calls is not given here.
Experiments:
[1] = molecular target: T1, DNA topoisomerase 2-alpha (Homo sapiens, UniProt P11388); test: (§1) Poison activity at recombinant human topoisomerase-2alpha expressed in Saccharomyces cerevisiae JEL1 harboring topoisomerase1 deletion mutant assessed as enzyme-mediated supercoiled pBR322 cleavable complex formation at 2.5 to 100 uM after 6 mins by ethidium bromide staining based agarose gel electrophoresis
Outline: (§2)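 Double-strand DNA cleavage by topo IIα (150 nM) on negatively supercoiled DNA, tested at 2.5, 10, 50 and 100 µM (one compound only up to 10 µM). Linear form III is resolved from forms I and II on ethidium-stained gels. Cleavage is normalised to the no-drug control set to 1, with 100 µM etoposide as reference. SD of 2-3 independent experiments.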
Target sequence in this assay (P11388 whole entry): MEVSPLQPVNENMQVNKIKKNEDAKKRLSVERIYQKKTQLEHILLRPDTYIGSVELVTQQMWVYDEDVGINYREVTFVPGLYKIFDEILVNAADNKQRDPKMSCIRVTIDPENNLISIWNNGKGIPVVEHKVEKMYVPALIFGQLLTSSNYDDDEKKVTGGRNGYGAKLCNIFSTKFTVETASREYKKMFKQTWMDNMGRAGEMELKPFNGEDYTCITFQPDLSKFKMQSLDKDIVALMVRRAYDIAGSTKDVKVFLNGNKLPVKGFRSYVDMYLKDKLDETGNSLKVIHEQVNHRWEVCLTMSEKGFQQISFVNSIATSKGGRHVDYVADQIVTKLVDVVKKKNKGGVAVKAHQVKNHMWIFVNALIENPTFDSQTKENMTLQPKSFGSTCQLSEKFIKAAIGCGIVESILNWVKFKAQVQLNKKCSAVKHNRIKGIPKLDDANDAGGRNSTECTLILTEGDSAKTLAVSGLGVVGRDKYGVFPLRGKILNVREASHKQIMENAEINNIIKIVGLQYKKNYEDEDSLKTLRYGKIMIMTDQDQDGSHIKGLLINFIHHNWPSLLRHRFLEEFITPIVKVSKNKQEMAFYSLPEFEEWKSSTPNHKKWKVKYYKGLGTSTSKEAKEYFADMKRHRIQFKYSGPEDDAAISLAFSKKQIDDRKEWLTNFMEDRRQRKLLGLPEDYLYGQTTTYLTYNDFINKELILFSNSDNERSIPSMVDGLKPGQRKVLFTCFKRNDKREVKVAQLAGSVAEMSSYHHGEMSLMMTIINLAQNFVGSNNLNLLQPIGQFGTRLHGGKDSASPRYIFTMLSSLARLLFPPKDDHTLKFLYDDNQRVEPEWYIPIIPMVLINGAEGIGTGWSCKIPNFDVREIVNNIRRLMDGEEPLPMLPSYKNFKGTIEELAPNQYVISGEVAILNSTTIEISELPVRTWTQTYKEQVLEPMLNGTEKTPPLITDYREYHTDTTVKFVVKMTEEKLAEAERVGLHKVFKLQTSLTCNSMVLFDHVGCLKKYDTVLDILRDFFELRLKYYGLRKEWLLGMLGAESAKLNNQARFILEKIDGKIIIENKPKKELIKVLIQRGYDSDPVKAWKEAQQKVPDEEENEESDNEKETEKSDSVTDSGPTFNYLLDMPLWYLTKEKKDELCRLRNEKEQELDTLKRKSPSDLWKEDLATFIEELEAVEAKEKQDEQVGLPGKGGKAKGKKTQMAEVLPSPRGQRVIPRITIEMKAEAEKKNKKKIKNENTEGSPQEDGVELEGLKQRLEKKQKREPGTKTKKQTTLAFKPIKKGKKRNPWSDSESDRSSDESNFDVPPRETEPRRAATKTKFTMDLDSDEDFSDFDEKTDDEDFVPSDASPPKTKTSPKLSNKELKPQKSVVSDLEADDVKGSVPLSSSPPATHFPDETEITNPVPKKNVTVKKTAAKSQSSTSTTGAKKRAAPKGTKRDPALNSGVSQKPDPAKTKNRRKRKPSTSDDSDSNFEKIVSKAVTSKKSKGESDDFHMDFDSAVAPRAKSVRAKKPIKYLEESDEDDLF

[2] = molecular target: T1, DNA topoisomerase 2-alpha; test: Ratio of IC50 for recombinant human topoisomerase-2alpha expressed in Saccharomyces cerevisiae JEL1 harboring topoisomerase1 deletion mutant assessed as enzyme-mediated decatenation of kinetoplast DNA to IC50 for recombinant human topoisomerase-2alpha catalytic activity expressed in Saccharomyces cerevisiae JEL1 harboring topoisomerase1 deletion mutant assessed as reduction in supercoiled pBR322 DNA relaxation
Target sequence in this assay (P11388 whole entry): as above

[3] = molecular target: T1, DNA topoisomerase 2-alpha; test: as §1, with “Inhibition of” for “Poison activity at”, “up” for “at 2.5”, “10” for “100”, “in presence of CaCl2” for “after 6 mins”
Outline: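 Cleavage reactions contain CaCl2, which raises baseline topo IIα DNA cleavage about 10- to 15-fold. Enzyme at 150 nM with negatively supercoiled DNA. Xanthones are tested up to 10 µM, with no-enzyme and enzyme-only controls.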
Target sequence in this assay (P11388 whole entry): as above

[4] = molecular target: T1, DNA topoisomerase 2-alpha; test: (§3) Inhibition of 150 nM recombinant human topoisomerase-2alpha catalytic activity expressed in Saccharomyces cerevisiae JEL1 harboring topoisomerase1 deletion mutant assessed as reduction in supercoiled pBR322 DNA relaxation at 10 uM after 4 mins by ethidium bromide staining based agarose gel electrophoresis
Outline: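 Control relaxation run at high enzyme (150 nM topo IIα) to match the cleavage assay. Negatively supercoiled DNA substrate, with no-enzyme and enzyme-only controls, read on gel.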
Target sequence in this assay (P11388 whole entry): as above

[5] = molecular target: T1, DNA topoisomerase 2-alpha; test: as §3, with “enzyme-mediated relaxed” for “supercoiled”, “strand passage” for “relaxation at 10 uM”, “2” for “4”, “mins in presence of APP(NH)P” for “mins”
Outline: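 Topo IIα at 150 nM with relaxed DNA as substrate, ATP replaced by the non-hydrolysable analogue APP(NH)P, so only events up to strand passage are scored. Catenated DNA is read at the gel origin against relaxed DNA bands, with no-enzyme and enzyme-only controls. Gels represent at least 3 independent experiments.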
Target sequence in this assay (P11388 whole entry, looked up, stated change not applied): as the sequence (P11388 whole entry) above

[6] = molecular target: T1, DNA topoisomerase 2-alpha; test: Inhibition of recombinant human topoisomerase-2alpha expressed in Saccharomyces cerevisiae JEL1 harboring topoisomerase1 deletion mutant assessed as reduction in enzyme-mediated [gamma32P]ATP hydrolysis using relaxed pBR322 DNA as substrate after 8 mins
Target sequence in this assay (P11388 whole entry, looked up, stated change not applied): as the sequence (P11388 whole entry) above

[7] = molecular target: T1, DNA topoisomerase 2-alpha; test: Inhibition of recombinant human topoisomerase-2alpha expressed in Saccharomyces cerevisiae JEL1 harboring topoisomerase1 deletion mutant assessed as reduction in enzyme-mediated [gamma32P]ATP hydrolysis up to 50 uM after 8 mins
Target sequence in this assay (P11388 whole entry): as above

[8] = molecular target: T1, DNA topoisomerase 2-alpha; test: Inhibition of recombinant human topoisomerase-2alpha expressed in Saccharomyces cerevisiae JEL1 harboring topoisomerase1 deletion mutant assessed as reduction in etoposide induced enzyme-mediated DNA cleavage up to 100 uM by ethidium bromide staining based agarose gel electrophoresis
Outline: (§4)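 Competition assay: 5-100 µM xanthone (one compound only up to 10 µM, for solubility) is added with 100 µM etoposide. Enzyme double-strand break levels are expressed relative to etoposide alone, set to 100%. Mean ± SD of 2-3 independent experiments.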
Target sequence in this assay (P11388 whole entry): as above

[9] = molecular target: T1, DNA topoisomerase 2-alpha; test: Inhibition of 3 nM recombinant human topoisomerase-2alpha catalytic activity expressed in Saccharomyces cerevisiae JEL1 harboring topoisomerase1 deletion mutant assessed as reduction in supercoiled pBR322 DNA relaxation after 4 mins by ethidium bromide staining based agarose gel electrophoresis
Outline: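 Topo IIα at 3 nM relaxes negatively supercoiled DNA, with no-enzyme and enzyme-only controls. Supercoiled (form I) and nicked (form II) bands are resolved on gel, and IC50 is estimated from the gels. Gels represent 2-4 independent experiments.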
Target sequence in this assay (P11388 whole entry, looked up, stated change not applied): as the sequence (P11388 whole entry) above

[10] = molecular target: T1, DNA topoisomerase 2-alpha; test: as §3, with “of” for “of 150 nM”, “in presence of spermine” for “after 4 mins”
Outline: (§5)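 Negatively supercoiled plasmid relaxed by 3 nM topoisomerase IIα with polyamine (spermidine or spermine) added. Controls were DNA without enzyme and enzyme without inhibitor. Products resolved on gels with supercoiled (form I) and nicked (form II) markers, then quantified. Error bars are standard error of the mean for 2 independent experiments.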

[11] = molecular target: T1, DNA topoisomerase 2-alpha; test: as §3, with “of” for “of 150 nM”, “in presence of spermidine” for “after 4 mins”; outline: as §5
[12] = molecular target: T1, DNA topoisomerase 2-alpha; test: as §3, with “3” for “150”
Outline: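 Relaxation of negatively supercoiled plasmid by 3 nM topoisomerase IIα was read from gel mobility (supercoiled form I vs nicked form II). Controls were DNA without enzyme and enzyme-treated DNA without compound. Gels are representative of 2-4 independent experiments.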

[13] = molecular target: T1, DNA topoisomerase 2-alpha; test: as §1, with “up” for “at 2.5”, “10” for “100”; outline: as §2
[14] = Solubility of the compound in Tris-HCl at pH 7.9 at 50 to 100 uM; format: physicochemical; details: buffer, pH 7.9, 100 µM
[15] = molecular target: T1, DNA topoisomerase 2-alpha; test: Inhibition of recombinant human topoisomerase-2alpha expressed in Saccharomyces cerevisiae JEL1 harboring topoisomerase1 deletion mutant assessed as reduction in etoposide induced enzyme-mediated DNA cleavage up to 10 uM by ethidium bromide staining based agarose gel electrophoresis; outline: as §4

Row | Ratio IC50 [2] | inhibition [3] | inhibition [4] | IC50 [9] [µM] | SMILES | Activity [1] | further results
1 | 2 to 3 | inactive | Active | 1 | NCCCNCC(O)COc1cc(O)c2c(=O)c3ccccc3oc2c1 (stereo not given) | inactive | inhibition [8]: Active
2 | – | – | – | > 1000 | NCCCCNCCCN [SPERMIDINE] | – | –
3 | 2 to 3 | inactive | inactive | ≥ 100 | O=c1c2ccccc2oc2cc(O)cc(O)c12 | inactive | inhibition [10]: inactive; inhibition [11]: inactive; inhibition [12]: inactive

Second part, the compound before the results:

Row | SMILES | Ratio IC50 [2] | inhibition [3] | inhibition [4] | IC50 [9] [µM] | Activity [1] | further results
4 | NCCCCNCCCNCC(O)COc1cc(O)c2c(=O)c3ccccc3oc2c1 (stereo not given) | 2 to 3 | inactive | Active | – | inactive | IC50 [5]: < 10 µM; IC50 [6]: 10 µM; inhibition [7]: inactive; inhibition [8]: Active
5 | CCCCNCC(O)COc1cc(O)c2c(=O)c3ccccc3oc2c1 (stereo not given) | – | – | – | 100 | inactive | –
6 | NCCCCNCC(O)COc1cc(O)c2c(=O)c3ccccc3oc2c1 (stereo not given) | – | – | – | 2.5 to 5 | inactive | –
7 | NCCCNCCCCNCCCN [SPERMINE] | – | – | – | > 1000 | – | –
8 | Cl.Cl.Cl.Cl.NCCCNCCCCNCCCNCC(O)COc1cc(O)c2c(=O)c3ccccc3oc2c1 (stereo not given) | 2 to 3 | inactive | Active | – | – | Activity [13]: inactive; solubility [14]: Insoluble; IC50 [5]: < 10 µM; inhibition [15]: Active

From ChEMBL document CHEMBL4043227, “Novel xanthone-polyamine conjugates as catalytic inhibitors of human topoisomerase IIα” (Bioorg Med Chem Lett, 2017)
